Results taken from ChEMBL document CHEMBL3588833 (ACS Med Chem Lett, 2015).
Calls of active or inactive are those of the source.

Legend:
[1] = Intrinsic clearance in human liver microsomes; assay type: ADME; details: read-out: CLH
[2] = biological target: Sodium channel protein type 5 subunit alpha (Homo sapiens, UniProt Q14524); experiment: Inhibition of human Nav1.5 expressed in HEK293 cells by IonWorks Quattro selectivity assay; assay type: cell-based
[3] = biological target: T1, Sodium channel protein type 2 subunit alpha (Homo sapiens, UniProt Q99250); experiment: Inhibition of human Nav1.2 expressed in SHSY5Y cells assessed as reduction in blue fluorescent signal by VSP-FRET assay; assay type: cell-based, SH-SY5Y
T1 sequence (Q99250 whole entry): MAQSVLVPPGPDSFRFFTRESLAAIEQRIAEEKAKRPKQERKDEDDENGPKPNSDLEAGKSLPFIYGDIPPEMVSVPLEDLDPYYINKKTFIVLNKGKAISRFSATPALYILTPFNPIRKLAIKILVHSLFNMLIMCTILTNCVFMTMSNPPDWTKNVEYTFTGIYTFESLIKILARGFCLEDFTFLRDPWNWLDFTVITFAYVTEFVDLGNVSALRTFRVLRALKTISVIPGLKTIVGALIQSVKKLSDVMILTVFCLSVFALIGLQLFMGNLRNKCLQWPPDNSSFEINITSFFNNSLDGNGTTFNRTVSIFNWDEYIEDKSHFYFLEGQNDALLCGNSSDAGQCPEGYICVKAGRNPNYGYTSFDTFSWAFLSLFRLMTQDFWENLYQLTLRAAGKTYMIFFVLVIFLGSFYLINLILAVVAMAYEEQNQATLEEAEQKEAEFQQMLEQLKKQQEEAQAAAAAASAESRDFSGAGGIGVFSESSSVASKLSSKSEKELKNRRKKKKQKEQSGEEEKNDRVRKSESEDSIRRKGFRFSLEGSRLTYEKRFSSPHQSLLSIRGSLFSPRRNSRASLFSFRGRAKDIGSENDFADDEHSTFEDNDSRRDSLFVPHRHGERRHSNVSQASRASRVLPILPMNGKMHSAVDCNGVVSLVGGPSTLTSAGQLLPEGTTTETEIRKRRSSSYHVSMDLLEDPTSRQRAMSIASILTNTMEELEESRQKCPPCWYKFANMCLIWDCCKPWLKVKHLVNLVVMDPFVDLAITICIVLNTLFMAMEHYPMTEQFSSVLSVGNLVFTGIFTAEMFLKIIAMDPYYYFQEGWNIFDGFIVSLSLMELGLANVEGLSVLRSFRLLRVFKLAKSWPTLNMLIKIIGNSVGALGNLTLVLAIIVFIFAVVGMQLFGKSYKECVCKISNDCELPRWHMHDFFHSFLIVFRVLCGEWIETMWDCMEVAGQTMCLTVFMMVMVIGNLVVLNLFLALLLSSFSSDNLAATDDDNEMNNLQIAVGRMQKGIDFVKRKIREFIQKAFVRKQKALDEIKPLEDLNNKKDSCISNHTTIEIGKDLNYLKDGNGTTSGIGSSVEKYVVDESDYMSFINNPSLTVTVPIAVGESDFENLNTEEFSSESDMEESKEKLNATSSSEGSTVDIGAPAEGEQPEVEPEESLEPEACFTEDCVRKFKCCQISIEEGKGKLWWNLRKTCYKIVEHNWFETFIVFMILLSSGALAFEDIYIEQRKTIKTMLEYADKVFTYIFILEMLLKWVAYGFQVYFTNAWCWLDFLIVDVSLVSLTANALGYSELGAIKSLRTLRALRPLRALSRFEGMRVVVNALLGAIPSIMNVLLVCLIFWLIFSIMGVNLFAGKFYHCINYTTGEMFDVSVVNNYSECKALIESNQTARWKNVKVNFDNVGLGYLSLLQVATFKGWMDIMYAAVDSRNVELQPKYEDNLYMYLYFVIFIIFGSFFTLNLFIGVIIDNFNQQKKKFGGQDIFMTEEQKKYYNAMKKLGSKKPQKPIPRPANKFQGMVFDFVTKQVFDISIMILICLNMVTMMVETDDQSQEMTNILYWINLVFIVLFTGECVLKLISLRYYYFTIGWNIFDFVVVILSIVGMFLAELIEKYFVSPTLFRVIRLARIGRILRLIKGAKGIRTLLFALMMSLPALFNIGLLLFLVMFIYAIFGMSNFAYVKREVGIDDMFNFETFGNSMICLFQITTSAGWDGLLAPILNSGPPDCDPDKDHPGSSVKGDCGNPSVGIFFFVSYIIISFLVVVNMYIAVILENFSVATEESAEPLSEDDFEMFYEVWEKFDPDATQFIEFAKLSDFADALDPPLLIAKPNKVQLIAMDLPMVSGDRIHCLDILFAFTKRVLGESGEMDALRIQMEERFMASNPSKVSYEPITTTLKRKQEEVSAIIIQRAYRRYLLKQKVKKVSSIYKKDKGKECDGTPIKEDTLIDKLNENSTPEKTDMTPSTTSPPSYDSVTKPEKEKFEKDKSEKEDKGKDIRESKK

[4] = Intrinsic clearance in rat liver microsomes; assay type: ADME; details: read-out: CLH
[5] = Oral bioavailability in rat at 5 mg/kg; assay type: ADME, organism-based; details: in vivo
[6] = biological target: Sodium channel protein type 1 subunit alpha (Homo sapiens, UniProt P35498); experiment: Inhibition of human Nav1.1 expressed in HEK293 cells by IonWorks Quattro selectivity assay; assay type: cell-based
[7] = Inhibition of Voltage gated sodium channel-mediated TTX-r current in rat DRG neurons by manual patch clamp electrophysiology; details: DRG neuron
[8] = Half life in rat at 5 mg/kg, po; assay type: ADME, organism-based; details: in vivo
[9] = Plasma clearance in rat at 5 mg/kg, po; assay type: ADME, organism-based
[10] = Half life in rat at 2 mg/kg, iv; assay type: ADME, organism-based; details: in vivo
[11] = biological target: T2, Sodium channel protein type 10 subunit alpha (Homo sapiens, UniProt Q9Y5Y9); experiment: Inhibition of human Nav1.8/beta1 expressed in HEK293 cells by manual patch clamp electrophysiology; assay type: cell-based
How it was run: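 Recombinantly expressed human Nav1.8 with β1 subunit, recorded by manual whole-cell patch clamp electrophysiology. Inhibition was measured at the channel's V0.5 of inactivation, and IC50 values were derived from these recordings, with the number of determinations (n) reported per compound.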

Rattus norvegicus [12] = experiment: Antallodynic effect in Sprague-Dawley rat spinal nerve injury-induced neuropathic pain model at 10 or 30 mg/kg; assay type: functional, organism-based
[13] = Plasma clearance in rat at 2 mg/kg, iv; assay type: ADME, organism-based
[14] = Inhibition of Voltage gated sodium channel-mediated TTX-R current in human DRG neurons by manual patch clamp electrophysiology; details: DRG neuron
[15] = biological target: T2, Sodium channel protein type 10 subunit alpha; experiment: Inhibition of human Nav1.8 expressed in HEK293 cells assessed as reduction in blue fluorescent signal by VSP-FRET assay; assay type: cell-based
How it was run: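 hNav1.8 stably expressed in an in-house HEK293 line; membrane-potential VSP-FRET read-out; IC50 from at least three tests on three separate assay runs.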

[16] = biological target: T1, Sodium channel protein type 2 subunit alpha; experiment: Inhibition of human Nav1.2 expressed in HEK293 cells by IonWorks Quattro selectivity assay; assay type: cell-based
[17] = biological target: Voltage-gated inwardly rectifying potassium channel KCNH2 (Homo sapiens, UniProt Q12809)
Chain of Voltage-gated inwardly rectifying potassium channel KCNH2 (Q12809 whole entry): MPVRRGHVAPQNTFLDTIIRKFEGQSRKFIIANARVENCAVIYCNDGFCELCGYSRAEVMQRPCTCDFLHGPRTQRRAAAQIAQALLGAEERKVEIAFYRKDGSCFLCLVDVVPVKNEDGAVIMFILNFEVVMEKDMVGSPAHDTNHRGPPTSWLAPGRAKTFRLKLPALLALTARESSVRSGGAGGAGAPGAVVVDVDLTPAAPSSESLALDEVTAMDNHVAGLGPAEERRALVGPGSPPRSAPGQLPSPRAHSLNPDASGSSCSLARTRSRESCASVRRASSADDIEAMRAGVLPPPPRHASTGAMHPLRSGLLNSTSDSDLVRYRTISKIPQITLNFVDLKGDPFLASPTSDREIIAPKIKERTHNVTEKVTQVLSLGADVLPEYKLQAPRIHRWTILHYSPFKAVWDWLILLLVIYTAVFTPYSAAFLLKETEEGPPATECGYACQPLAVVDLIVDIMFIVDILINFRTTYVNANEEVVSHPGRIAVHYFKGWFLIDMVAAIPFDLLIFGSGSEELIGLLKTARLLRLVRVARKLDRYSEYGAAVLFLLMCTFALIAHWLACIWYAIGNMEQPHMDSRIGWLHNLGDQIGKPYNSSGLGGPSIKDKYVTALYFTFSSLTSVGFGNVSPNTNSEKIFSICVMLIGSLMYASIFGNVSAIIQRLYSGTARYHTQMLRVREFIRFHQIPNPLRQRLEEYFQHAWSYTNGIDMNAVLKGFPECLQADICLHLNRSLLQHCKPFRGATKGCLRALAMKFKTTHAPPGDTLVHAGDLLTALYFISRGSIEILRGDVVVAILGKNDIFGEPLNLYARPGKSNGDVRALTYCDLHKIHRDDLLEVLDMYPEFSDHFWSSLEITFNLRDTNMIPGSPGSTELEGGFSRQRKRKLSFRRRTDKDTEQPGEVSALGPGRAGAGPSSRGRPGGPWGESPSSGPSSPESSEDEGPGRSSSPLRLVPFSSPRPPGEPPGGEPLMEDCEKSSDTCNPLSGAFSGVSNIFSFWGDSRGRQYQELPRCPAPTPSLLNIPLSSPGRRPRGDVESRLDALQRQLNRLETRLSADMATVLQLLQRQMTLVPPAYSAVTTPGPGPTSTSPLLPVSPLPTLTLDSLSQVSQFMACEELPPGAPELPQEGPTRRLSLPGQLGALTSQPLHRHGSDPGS

[18] = Volume of distribution in rat at 2 mg/kg, iv; assay type: ADME, organism-based; details: in vivo
[19] = biological target: T3, Sodium channel protein type 9 subunit alpha (Homo sapiens, UniProt Q15858); experiment: Inhibition of human Nav1.7 expressed in HEK293 cells by IonWorks Quattro assay
T3 sequence (Q15858 whole entry): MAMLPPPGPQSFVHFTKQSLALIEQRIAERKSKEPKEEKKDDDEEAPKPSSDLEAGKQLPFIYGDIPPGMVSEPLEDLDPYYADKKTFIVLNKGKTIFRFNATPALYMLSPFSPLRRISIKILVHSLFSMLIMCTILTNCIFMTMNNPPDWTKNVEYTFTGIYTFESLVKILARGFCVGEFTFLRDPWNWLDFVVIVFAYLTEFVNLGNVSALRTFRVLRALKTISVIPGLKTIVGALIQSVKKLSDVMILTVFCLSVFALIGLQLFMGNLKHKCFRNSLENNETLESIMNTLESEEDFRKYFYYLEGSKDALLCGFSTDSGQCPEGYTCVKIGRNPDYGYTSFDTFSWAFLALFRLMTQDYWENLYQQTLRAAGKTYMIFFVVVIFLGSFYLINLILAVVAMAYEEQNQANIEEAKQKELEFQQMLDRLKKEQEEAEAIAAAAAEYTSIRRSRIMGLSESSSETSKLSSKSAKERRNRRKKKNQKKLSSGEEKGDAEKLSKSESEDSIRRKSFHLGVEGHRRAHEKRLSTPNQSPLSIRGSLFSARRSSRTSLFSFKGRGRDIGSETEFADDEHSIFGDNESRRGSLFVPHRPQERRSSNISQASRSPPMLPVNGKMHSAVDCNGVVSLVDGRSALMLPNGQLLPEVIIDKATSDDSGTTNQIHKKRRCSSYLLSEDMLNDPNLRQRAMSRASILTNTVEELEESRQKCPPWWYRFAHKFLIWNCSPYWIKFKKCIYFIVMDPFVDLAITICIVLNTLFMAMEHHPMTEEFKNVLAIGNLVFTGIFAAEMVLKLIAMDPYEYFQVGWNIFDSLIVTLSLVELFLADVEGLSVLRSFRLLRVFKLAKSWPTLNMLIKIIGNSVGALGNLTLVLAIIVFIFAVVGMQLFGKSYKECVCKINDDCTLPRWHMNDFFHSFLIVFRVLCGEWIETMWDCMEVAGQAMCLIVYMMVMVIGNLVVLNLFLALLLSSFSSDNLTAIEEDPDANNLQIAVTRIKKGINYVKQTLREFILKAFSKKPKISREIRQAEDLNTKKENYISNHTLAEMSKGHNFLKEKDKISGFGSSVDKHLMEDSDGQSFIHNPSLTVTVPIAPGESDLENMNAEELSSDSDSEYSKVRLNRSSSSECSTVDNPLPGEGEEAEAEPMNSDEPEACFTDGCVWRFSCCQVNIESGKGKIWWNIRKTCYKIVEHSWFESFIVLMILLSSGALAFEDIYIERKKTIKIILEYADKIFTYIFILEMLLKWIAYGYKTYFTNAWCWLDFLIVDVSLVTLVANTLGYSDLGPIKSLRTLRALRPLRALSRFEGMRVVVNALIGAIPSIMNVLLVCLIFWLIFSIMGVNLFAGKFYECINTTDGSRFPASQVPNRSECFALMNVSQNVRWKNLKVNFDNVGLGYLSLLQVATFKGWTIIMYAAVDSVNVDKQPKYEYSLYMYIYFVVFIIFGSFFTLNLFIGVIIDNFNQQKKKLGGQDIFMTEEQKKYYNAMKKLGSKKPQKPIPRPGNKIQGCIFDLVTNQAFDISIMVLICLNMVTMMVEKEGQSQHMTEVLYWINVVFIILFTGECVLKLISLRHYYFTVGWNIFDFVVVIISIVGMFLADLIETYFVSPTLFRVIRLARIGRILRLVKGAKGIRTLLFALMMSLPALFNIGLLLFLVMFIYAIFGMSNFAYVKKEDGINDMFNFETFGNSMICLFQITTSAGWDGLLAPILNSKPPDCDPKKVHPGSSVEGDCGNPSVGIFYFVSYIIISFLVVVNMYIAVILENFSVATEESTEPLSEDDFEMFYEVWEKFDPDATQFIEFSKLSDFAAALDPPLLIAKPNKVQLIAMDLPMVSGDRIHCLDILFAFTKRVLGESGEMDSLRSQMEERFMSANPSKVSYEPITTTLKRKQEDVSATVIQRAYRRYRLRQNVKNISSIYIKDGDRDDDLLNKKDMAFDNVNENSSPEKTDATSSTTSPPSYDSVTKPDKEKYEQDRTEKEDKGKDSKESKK

[20] = Tmax in rat at 5 mg/kg, po; assay type: ADME, organism-based; details: in vivo
[21] = Solubility of the compound at pH 7.2; assay type: physicochemical; details: buffer
[22] = Tmax in rat at 3 mg/kg, po; assay type: ADME, organism-based; details: in vivo
[23] = Half life in rat at 3 mg/kg, po; assay type: ADME, organism-based; details: in vivo
[24] = Plasma clearance in rat at 3 mg/kg, po; assay type: ADME, organism-based
Rattus norvegicus [25] = experiment: Antallodynic effect in Sprague-Dawley rat tibial nerve transection-induced mechanical allodynia model assessed as 50% shift in paw withdrawal threshold in ipsilateral paw at 10 mg/kg, single dose after 1.5 hrs (reference value: 1.7 +/- 0.2 g); assay type: functional
How it was run: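 Rat tibial nerve transection neuropathic pain model; mechanical allodynia read as 50% paw withdrawal threshold (g) of the ipsilateral hindpaw. The threshold is taken at baseline and again 1.5 h after a single dose. Data are given as mean ± SEM, with significance set at P < 0.05.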

Rattus norvegicus [26] = experiment: Antallodynic effect in Sprague-Dawley rat tibial nerve transection-induced mechanical allodynia model assessed as 50% shift in paw withdrawal threshold in ipsilateral paw at 40 mg/kg, single dose after 1.5 hrs (reference value: 1.7 +/- 0.3 g); assay type: functional
How it was run: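 Tibial nerve transection neuropathic pain model in rat; single dose of 40 mg/kg; 50% paw withdrawal threshold of ipsilateral hindpaw measured 1.5 h post-dose against pre-dose baseline; pregabalin 10 mg/kg as comparator; mean ± SEM, P < 0.05 significance.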

[27] = Oral bioavailability in dog at 0.25 mg/kg; assay type: ADME, organism-based, Canis lupus familiaris; details: in vivo
[28] = Volume of distribution in dog at 0.1 mg/kg, iv; assay type: ADME, organism-based, Canis lupus familiaris; details: in vivo
[29] = Plasma clearance in dog at 0.25 mg/kg, po; assay type: ADME, organism-based, Canis lupus familiaris
[30] = Plasma clearance in dog at 0.1 mg/kg, iv; assay type: ADME, organism-based, Canis lupus familiaris
[31] = biological target: T3, Sodium channel protein type 9 subunit alpha; experiment: Inhibition of human Nav1.7 expressed in SHSY5Y cells by FRET assay; assay type: cell-based, SH-SY5Y
[32] = biological target: Sodium channel protein type 3 subunit alpha (Homo sapiens, UniProt Q9NY46); experiment: Inhibition of human Nav1.3 expressed in SHSY5Y cells by IonWorks Quattro selectivity assay; assay type: cell-based, SH-SY5Y
[33] = Tmax in dog at 0.25 mg/kg, po; assay type: ADME, organism-based, Canis lupus familiaris; details: in vivo
[34] = biological target: T1, Sodium channel protein type 2 subunit alpha; experiment: Inhibition of human Nav1.2 expressed in SHSY5Y cells by IonWorks Quattro selectivity assay; assay type: cell-based, SH-SY5Y
[35] = Half life in dog at 0.1 mg/kg, iv; assay type: ADME, organism-based, Canis lupus familiaris; details: in vivo
Rattus norvegicus [36] = experiment: Toxicity in Sprague-Dawley rat assessed as effect on vertical or horizontal movement at 250 mg/kg, po single dose; assay type: organism-based; details: in vivo
How it was run: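 Rats given a single oral dose of 250 mg/kg; horizontal and vertical locomotor movements compared with vehicle-treated controls.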

[37] = Oral bioavailability in rat at 2 mg/kg; assay type: ADME, organism-based; details: in vivo
[38] = Plasma clearance in rat at 2 mg/kg, po; assay type: ADME, organism-based
[39] = Half life in rat at 1 mg/kg, iv; assay type: ADME, organism-based; details: in vivo
[40] = Tmax in rat at 2 mg/kg, po; assay type: ADME, organism-based; details: in vivo
[41] = Plasma clearance in rat at 1 mg/kg, iv; assay type: ADME, organism-based
[42] = Volume of distribution in rat at 1 mg/kg, iv; assay type: ADME, organism-based; details: in vivo
[43] = Unbound plasma concentration in Sprague-Dawley rat at 40 mg/kg single dose; assay type: ADME, organism-based

Compound: CNC(=O)c1ccc(-c2cc(Cl)cc(Cl)c2Cl)c(N)n1
- microsomal CLint [1]: 7.1 µL/min/mg
- IC50 [2]: 9 µM
- IC50 [3]: 14 µM
- microsomal CLint [4]: < 9 µL/min/mg
- bioavailability [5]: 91%
- IC50 [6]: 13 µM
- IC50 [7]: 0.44 µM
- half-life [8]: 4.6 h
- CL/F [9]: 13.3 mL/min/kg
- half-life [10]: 4 h
- IC50 [11]: 0.19 µM
- Activity (Rattus norvegicus [12]): Active
- clearance [13]: 11.7 mL/min/kg
- IC50 [14]: 0.31 µM
- IC50 [15]: 2.6 µM
- IC50 [16]: 12.8 µM
- IC50 [17]: 30 µM
- Vd [18]: 3 L/kg
- IC50 [19]: 19 µM
- Tmax [20]: 1 h

Compound: Cn1nccc1C(=O)Nc1ccc(-c2ccc(F)cc2Cl)c(N)n1
- IC50 [15]: > 31 µM

Compound: CNC(=O)c1cnc(N)c(-c2cc(Cl)cc(Cl)c2Cl)c1
- IC50 [3]: 6.9 µM
- IC50 [15]: 24 µM

Compound: Cn1nccc1C(=O)Nc1ccc(-c2cc(Cl)ccc2Cl)c(N)n1
- IC50 [15]: 0.92 µM

Compound: Cn1nccc1C(=O)Nc1ccc(-c2ccccc2Cl)c(N)n1
- IC50 [15]: 4.9 µM

Compound: COc1ccc(Cl)c(-c2ccc(NC(=O)c3conc3C)nc2N)c1
- IC50 [15]: 0.5 µM

Compound: Cc1nocc1C(=O)Nc1ccc(-c2cc(Cl)cc(Cl)c2Cl)c(N)n1
- solubility [21]: < 0.1 µg/mL

Compound: CNC(=O)c1ccc(-c2ccc(Cl)cc2)c(N)n1
- IC50 [15]: > 32 µM

Compound: CC(=O)Nc1ccc(-c2cc(Cl)cc(Cl)c2Cl)c(N)n1
- microsomal CLint [1]: 41 µL/min/mg
- IC50 [3]: 3.5 µM
- microsomal CLint [4]: 29 µL/min/mg
- Tmax [22]: 0.75 h
- half-life [23]: 4.1 h
- CL/F [24]: 204 mL/min/kg
- IC50 [15]: 0.16 µM

Compound: Nc1nnc(-c2cccc(Cl)c2Cl)c(N)n1 [LAMOTRIGINE]
- IC50 [3]: 17 µM
- IC50 [15]: 98 µM

Compound: CC(C)C[C@H](CN)CC(=O)O [PREGABALIN]
- Activity (Rattus norvegicus [25]): 5.8 g

Compound: Cn1nccc1C(=O)Nc1ccc(-c2ccccc2OC(F)(F)F)c(N)n1
- IC50 [15]: 2.4 µM

Compound: CNC(=O)c1ccc(-c2cc(Cl)cc(Cl)c2)c(N)n1
- IC50 [15]: > 32 µM

Compound: CNC(=O)c1ccc(-c2ccccc2Cl)c(N)n1
- IC50 [15]: > 32 µM

Compound: Cn1nccc1C(=O)Nc1ccc(-c2cc(Cl)cc(Cl)c2Cl)c(N)n1
- IC50 [15]: 0.75 µM
- solubility [21]: < 0.1 µg/mL

Compound: COc1ccc(Cl)cc1-c1ccc(NC(=O)c2ccnn2C)nc1N
- IC50 [15]: 7.4 µM

Compound: CNC(=O)c1ccc(-c2cc(Cl)ccc2Cl)c(N)n1
- IC50 [15]: 12 µM

Compound: CNC(=O)c1ccc(-c2cccc(Cl)c2)c(N)n1
- IC50 [15]: > 32 µM

Compound: COc1ccc(Cl)c(-c2ccc(NC(=O)C(C)C)nc2N)c1
- IC50 [15]: 4 µM

Compound: Cc1nocc1C(=O)Nc1ccc(-c2ccccc2OC(F)(F)F)c(N)n1
- Activity (Rattus norvegicus [26]): Active
- bioavailability [27]: 63%
- Vd [28]: 5.3 L/kg
- IC50 [7]: 0.33 µM
- CL/F [29]: 10 mL/min/kg
- clearance [30]: 6.2 mL/min/kg
- IC50 [11]: 0.26 µM
- IC50 [31]: 10 µM
- IC50 [32]: 10 µM
- Tmax [33]: 3.5 h
- IC50 [15]: 0.53 µM
- IC50 [17]: > 30 µM
- IC50 [34]: 10 µM
- half-life [35]: 9.7 h

Compound: COc1ccc(Cl)c(-c2ccc(NC(=O)c3ccnn3C)nc2N)c1 [PF-04531083]
- Activity (Rattus norvegicus [26]): 7.3 g
- Activity (Rattus norvegicus [36]): Non-toxic
- bioavailability [37]: 59%
- IC50 [2]: 37 µM
- CL/F [38]: 11.4 mL/min/kg
- half-life [39]: 3.9 h
- Tmax [40]: 1.3 h
- IC50 [6]: 37 µM
- IC50 [7]: 0.54 µM
- IC50 [11]: 0.19 µM
- IC50 [14]: 0.2 µM
- IC50 [15]: 0.7 µM
- clearance [41]: 6.7 mL/min/kg
- Vd [42]: 2.25 L/kg
- fraction unbound [43]: 0.2
- IC50 [19]: 36 µM
